According to ChEMBL document CHEMBL5104098, “Exploring the structure-activity relationship of benzylidene-2,3-dihydro-1H-inden-1-one compared to benzofuran-3(2H)-one derivatives as inhibitors of tau amyloid fibers” (Eur J Med Chem, 2022):
Active and inactive are the calls of the source. The rule behind the calls is not given here.

How the values were obtained:
[1] = Inhibition of synthetic AcPHF6 peptide aggregation in pH 7.4 phosphate buffer assessed as reduction in fluorescence intensity at 10 uM and measured every minute over 2 hrs by ThT fluorescence assay relative to control
Outline: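 Fluorescence read every minute for 2 h, ex 440/em 480 nm. Intrinsic compound fluorescence corrected with peptide-free blank wells. Hexaplicate; % inhibition versus peptide-only control.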

[2] = Displacement of ThT from AcPHF6 in pH 7.4 phosphate buffer assessed as reduction in fluorescence intensity relative to control; conditions: dose 10.0 µM
Outline: (§1)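 Preformed AcPHF6 fibers (1 mM peptide left 24 h in deionised water) added to give 100 μM fibers with 10 μM ThT in 50 mM phosphate buffer pH 7.4, ≤0.5% DMSO; compound 10 μM (1:1 with ThT). Emission spectra recorded shortly after fiber addition, excitation 440 nm; % decrease calculated from emission intensity at 480 nm.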

[3] = Displacement of ThT from AcPHF6 in pH 7.4 phosphate buffer at 1:1 compound:ThT ratio; outline: as §1
[4] = Inhibition of synthetic AcPHF6 peptide aggregation in pH 7.4 phosphate buffer assessed as reduction in beta sheet formation at 100 uM incubated for 2 hrs by circular dichroism spectroscopy
Outline: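 CD samples: 100 μM AcPHF6 in 50 mM phosphate buffer, compound with <0.2% DMSO, 1 mm quartz cell. Spectra taken after 2 h at room temperature, 260–190 nm, 1 nm resolution, 1 s per point, 10 nm bandwidth. Compound level is printed as 10 μM in methods and 100 μM in legend.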

[5] = Inhibition of synthetic AcPHF6 peptide aggregation in pH 7.4 phosphate buffer assessed as reduction in beta sheet fibrillation at 100 uM incubated for 24 hrs by atomic force microscopy analysis
Outline: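 AFM imaging of samples taken from the CD preparations after 24 h fibrillation at room temperature; 100 μM AcPHF6 alone or with compound at 100 μM.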

| inhibition [1] [%] | inhibition [2] [%] | inhibition [3] | inhibition [4] | inhibition [5] | Structure (SMILES) |
| --- | --- | --- | --- | --- | --- |
| 99 | 94 | Active | – | – | O=C1/C(=C/c2cc(O)c(O)c(O)c2)Oc2cc(O)cc(O)c21 |
| 68 | 70 | Active | – | – | O=C1/C(=C/c2cc(O)c(O)c(O)c2)Oc2ccccc21 |
| 91 | 88 | Active | – | – | O=C1/C(=C/c2cc(O)c(O)c(O)c2)Oc2c(O)cccc21 |
| 93 | 85 | Active | – | – | O=C1/C(=C/c2ccc(O)c(O)c2)Oc2cc(O)cc(O)c21 |
| 94 | 89 | Active | – | – | O=C1/C(=C/c2ccc(O)cc2O)Oc2cc(O)cc(O)c21 |
| 87 | 90 | Active | Active | – | O=C1/C(=C/c2cc(O)c(O)c(O)c2)Cc2cc(O)cc(O)c21 |

Continued, compound first:

| Structure (SMILES) | inhibition [1] [%] | inhibition [2] [%] | inhibition [3] | inhibition [4] | inhibition [5] |
| --- | --- | --- | --- | --- | --- |
| O=C1/C(=C/c2ccc(O)cc2O)Cc2cc(O)cc(O)c21 | 72 | 76 | Active | – | – |
| COc1cccc(/C=C2\Oc3c(OC)cccc3C2=O)c1 | 69 | 45 | Active | – | – |
| O=C1/C(=C/c2cc(O)c(O)c(O)c2)Cc2ccccc21 | 71 | 42 | Active | Active | Active |
| O=C1/C(=C/c2cc(O)c(O)c(O)c2)Cc2c(O)cccc21 | 83 | 78 | Active | Active | – |
| O=C1/C(=C/c2ccc(O)c(O)c2)Cc2cc(O)cc(O)c21 | 78 | 65 | Active | – | – |
